Reference: PubChem BioAssay AID651999 (Sanford-Burnham Center for Chemical Genomics, 2013)
The whole screen tested about 360,000 compounds, of which about 1,400 (0.39%) were called active.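 Rule for the calls: active = pattern-corrected inhibition above about 35%, with an unprinted fluorescence ratio check between 0.5 and 1.5 (limit read from the data, passing the limit was not always enough); inactive = the rest.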 For the sample, actives were picked, then their nearest neighbours and some compounds at random.

What follows are compounds tested against COP9 signalosome complex subunit 5 (Homo sapiens) (UniProt Q92905) (assay: inhibitors of CSN-mediated cullin deneddylation, primary screen, biochemical, fluorescence polarization, uHTS (AID 651999;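 note: 0% = enzyme with substrate and 100% = substrate without enzyme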)). Conditions: Purified CSN, SCF-Nedd8-OG deneddylation, at 12.5 µM, stronger effect = higher value.
COP9 signalosome complex subunit 5 (Homo sapiens), sequence (Q92905 whole entry, looked up, one chain of several): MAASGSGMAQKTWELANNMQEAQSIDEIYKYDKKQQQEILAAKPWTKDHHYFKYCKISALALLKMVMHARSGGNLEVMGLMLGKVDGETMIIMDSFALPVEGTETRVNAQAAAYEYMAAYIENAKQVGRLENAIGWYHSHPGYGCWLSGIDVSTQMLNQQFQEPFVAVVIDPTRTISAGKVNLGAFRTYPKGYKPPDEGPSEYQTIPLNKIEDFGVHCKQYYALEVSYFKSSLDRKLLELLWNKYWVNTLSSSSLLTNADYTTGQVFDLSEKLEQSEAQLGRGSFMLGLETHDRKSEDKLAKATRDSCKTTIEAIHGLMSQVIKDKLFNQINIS
In short: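 Material: human Csn5 produced in HEK293T cells; Input: enzyme 0.24 nM; Reagent: SCFSkp2-Nedd8OG substrate at 10 nM final; Dosing: 12.5 µM compound; Incubation: 90 min reaction at room temperature; Detection: fluorescence polarization of the substrate; Evaluation: % inhibition of substrate cleavage by Csn5; Control set: substrate-only high control, full reaction low control.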

inhibition, active:
CCOc1ccc(-n2c(SCC(=O)Nc3ccc(OC)cc3)nc3sc4c(c3c2=O)CCN(C)C4)cc1 102%
CC(C)Cn1c(N)c(C(=O)NCc2cccs2)c2nc3ccccc3nc21 36%
COc1ccc(NS(=O)(=O)c2ccc(C)c(C(=O)N(C)Cc3ccc(OC)cc3OC)c2)cc1 157%
Cc1ccc(-n2nc3ccc(NC(=O)/C=C/c4ccco4)cc3n2)cc1C 62.3%
Cc1ccc(NC(=O)COc2ccc(/C=N\NC(=O)c3cccnc3)cc2)cc1C 158%
CCC(C)Cn1c(O)cc2nn(-c3nc4ccccc4s3)c(=O)c-2c1C (stereo unspecified) 35.4%
C#CCOCCOCCOCCNc1nc(N2CCN(C(=O)C([C@@H](C)O)n3cc([C@@H](N)CCCCN)nn3)CC2)nc(N2CCN(C(=O)[C@H](CCCCN)n3cc(CN)nn3)CC2)n1 (stereo partly specified) 37%
COc1cc(N2CCCC2)c(OC)cc1/C=C(/C#N)c1cccc(Br)c1 40.3%
COc1ccc(NC2=CC(=S)NC(C)(C)C2)cc1 42.9%
Cc1cc(O)c(C(=O)/C=C/c2c(F)c(F)c(F)c(F)c2F)c(=O)o1 43.9%
Cc1cc(C(=O)CCC(=O)NNC(=O)c2ccccc2O)c(C)s1 36.4%

inhibition, inactive:
COc1ccc(NS(=O)(=O)c2ccc(C)c(C(=O)NCC(c3cccs3)N3CCOCC3)c2)cc1 (stereo unspecified) 1.17%
CC1CC(C)CN(S(=O)(=O)c2cccc3nonc23)C1 (stereo unspecified) 0.47%
C/C(=N\NC(N)=S)c1cccnc1 -5.1%
O=C(O)c1ccccc1NC(=S)NC(NC(=O)c1ccccc1[N+](=O)[O-])C(Cl)(Cl)Cl (stereo unspecified) 0.72%
Cc1ccc(-c2nc3c(C)cc(Br)cn3c2Cc2ccccc2)cc1 -3.35%
C/C(=N\N=C(N)N)c1ccc(Cl)cc1 -1.16%
C/C(CC(=O)N1CCN(C=O)CC1)=N\NC(=O)c1ccc(Br)cc1 -6.38%
CCC(=O)Nc1ccc2nn(-c3ccc(F)cc3)nc2c1 -3.58%
Cc1cccc(NC(=O)C2CC(=O)OC23CCCC3)c1 (stereo unspecified) -1.93%
Cc1ccccc1-n1nc(C)c2cc(C(=O)NC3CC3)sc21 -0.46%
O=C(CNC(=O)c1ccccc1F)c1ccc(Br)cc1 3.53%
CCc1ccccc1OCC(=O)Nc1ccc2c(c1)OCCO2 1.42%
COc1ccc(C2COC(=O)C2=N)c(NC(=O)c2ccccc2)c1 (stereo unspecified) -4.82%
Cc1nonc1OCCn1nnnc1N -0.98%
CN(C)N=Nc1ccc2nc[nH]c2c1 -1.48%
CC/C(Cc1ccccc1)=N/NC(=O)CCn1nnc2ccccc21 1.26%
CC1(C2CC2)NC(=O)N(CC(=O)N2CCN(c3ccccc3F)CC2)C1=O (stereo unspecified) -0.85%
Cc1cc2nc(-c3ccc(Cl)cc3)c(Cc3cccc(F)c3)n2c(C)c1Br 3.52%
CC(C)C1CC2=C(C(=O)OC(C)(C)O2)C(c2ccc(F)cc2)O1 (stereo unspecified) 2.3%
COc1ccc(OC)c(CNC(=O)CCc2nc(-c3cccs3)no2)c1 2.31%
O=C(Nc1ccc(Cl)c(Cl)c1)c1ccccc1NC(=O)C1CC=CCC1C(=O)O (stereo unspecified) -4.09%
Cc1noc(C)c1S(=O)(=O)N(C)C[C@H]1Oc2ccc(NC(=O)C3CCCCC3)cc2C(=O)N([C@H](C)CO)C[C@@H]1C -5.26%
CCC(C)(C)n1nnnc1CN1CCN(c2nc3ccc(C)cc3cc2C#N)CC1 1.36%
COc1ccc(C(C(=O)NC2CCCC2)N(CCCO)C(=O)Cn2nnc(-c3ccc(C)o3)n2)cc1 (stereo unspecified) -1.83%
CC(C)C(=O)Nc1oc(-c2ccccc2)cc1C#N 5.77%
Cc1cccc(NS(=O)(=O)c2cccc(C(=O)NNC(=O)c3ccccc3O)c2)c1 -6.82%
O=c1ccc(-c2ccc(S(=O)(=O)Nc3ccccc3)o2)n[nH]1 6.31%
CCCC/C=C/c1cccc2nncn12 -1.69%
Cc1cc(F)ccc1S(=O)(=O)Nc1ncnc2scc(-c3ccc(F)cc3)c12 0.77%
COc1ccc(CN2CN(C3CCCC3)CSC2=S)cc1 -9.41%
Cc1nc([N+](=O)[O-])cn1CC(=O)Nc1ccc2c(c1)OCO2 -0.35%
CCC(C)NC(=O)N[C@@H](CCSC)C(=O)O (stereo partly specified) -1.26%
COc1cc(/C=N\NC(=O)c2nonc2N)c(OC)cc1Br 3.66%
Cc1sc2ncnc(SCC(=O)NC3CCS(=O)(=O)C3)c2c1C (stereo unspecified) -1.73%
COc1ccc(S(=O)(=O)N2CCN(CC(=O)N3c4ccccc4CC3C)CC2)cc1OC (stereo unspecified) 18.4%
Cc1cc2nc(-c3ccc(F)cc3)c(Cc3ccsc3)n2c(C)c1Br -4.07%
CN(C(=O)COc1nnc(-c2cccs2)c(-c2cccs2)n1)c1ccccc1 4.69%
CCOC(=O)c1cc(NC(=O)c2ccc(Cl)cc2)c(=O)oc1-c1ccccc1 -2.25%
COCc1cc(C)nc(Nc2cc(C)ccc2C)c1C#N 2.37%
CC1CCCN(C(=O)Cn2c(=O)oc3cc(S(=O)(=O)N4CCCCC4C)ccc32)C1 (stereo unspecified) -0.78%
